Assay: Toxicity liver stage against HepG2, at 10uM
Format: cell-based
Design: test concentration 10 uM, cell line HepG2-A16-CD81EGFP
Settings: human, HepG2-A16-CD81EGFP cells; read-out: INHIBITION
How it was run: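 Uninfected HepG2-A16-CD81EGFP cells, 3 × 10^3 per well, 1536-well, plated on prespotted compound at 10 μM final, parasite-free screening media added to match infected plates; puromycin 10 μM positive, DMSO 0.5% negative; run in parallel with 48 h PbLuc assay at 37 °C, 5% CO2; viability by CellTiter-Glo luminescence, normalized to controls.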

SMILES	cytotoxicity at 10 µM [%]
COc1ccc(CCCC(=O)N2C[C@H](C3CC3)[C@@H](N(C)C)C2)cc1	0.624
CS(=O)(=O)N1CCOC2(CCN(c3ncccn3)CC2)c2ccccc21	-1.52
CC(NC(=O)NCCNc1cccc(F)c1C#N)c1cccs1 (centres undefined)	-1.31
Cc1ccc2cc(C(=O)N3CCN(C(=O)c4ccoc4)CC3)[nH]c2c1	-43.6
Cc1cccc(OC2CCN(c3ncc(C#N)cc3Cl)CC2)n1	8.13
N#Cc1ccc(N2CCCN(CC(=O)N3CCOCC3)CC2)cc1	6.62
CNC(=O)c1ccc(S(=O)(=O)NCc2cccnc2N(C)C)cc1	1.59
O=C(CCc1ccncc1)NCCOc1ncc(Cl)cc1Cl	-2.56
O=C1CO[C@@H]2CN(Cc3ccncc3)C[C@H]2N1Cc1ccncc1	-85
C1CCCN(c2nc(C3CC3)ns2)CC1	-12.3
Cc1csc(N2CCCN(C(=O)C3(C#N)CCCC3)CC2)n1	-1.01
O=C(c1ccco1)N1CCC2(CCC(=O)N2Cc2ccccc2)CC1	7.59
CC(C)Cc1nc(CO)n(-c2ccc3c(c2)OCCO3)n1	-1.86
Cc1ccc(CN2CC[C@H]3C[C@H](c4nc(C5CC5)cs4)O[C@@H]3C2)o1	3.81
Cn1cc(CN2CCc3onc(COc4cccnc4)c3C2)cn1	4.78
O=C(C1CCN(S(=O)(=O)N2CCCC2)CC1)N1CCC2(CC1)OCCO2	-17.9
COc1cccc(CN(C)C(=O)c2ccc(NC(C)=O)s2)c1OC	0.23
O=S1(=O)CCC(n2nc(Cc3cccs3)nc2-c2cnccn2)C1 (centres undefined)	-6.33
Cc1nc(CN2CCC3(CCCN(C(=O)c4cnccn4)C3)C2)cs1 (centres undefined)	-147
O=C(O)c1cccc(CN2CCC(c3ccnc4ccnn34)CC2)c1	-16.2
COc1ccc(N(C(=O)Cc2ccc(C)nc2)C(C)C)cc1F	0.854
Cn1c(C2CC2)nc2c1CCN(CC(=O)Nc1nncs1)C2	-6.44

SMILES	cytotoxicity at 10 µM [%]
Cc1cc(C)n(CC(=O)N2Cc3cnc(C(C)(C)C)nc3C2)n1	3.1
CC(C)N(Cc1cnn(C)c1)CC1CCCN(S(C)(=O)=O)C1 (centres undefined)	-21.4
CCc1n[nH]c(C2CN(C(=O)c3nc(C)ncc3Cl)CCO2)n1 (centres undefined)	-7.25
COc1ccccc1OCC(=O)NCC(C)(O)C1CC1 (centres undefined)	-0.419
Cc1ccoc1C(=O)NC1CCN(Cc2cccc3ccccc23)CC1	0.561
CN(C)CCCNC(=O)c1nc(Cc2c(Cl)cccc2Cl)no1	-0.31
Cc1nc[nH]c1C(=O)N1CC[C@@H](NC(=O)c2ccccn2)[C@H](O)C1	4.61
NS(=O)(=O)c1cccnc1Nc1c(Cl)cccc1Cl	-11.8
c1sc(C2CCCCC2)nc1CN1CCn2c(nnc2C2CC2)C1	-6.61
Cc1cncc(NC(=O)c2ccc(CN3CCCC(C(N)=O)C3)cc2)c1 (centres undefined)	0.86
CC(C)c1ncc2c(n1)CN(CC1CCCCO1)CC2 (centres undefined)	8.86
COCCc1noc(-c2cc(Cl)c3c(c2)OCCCO3)n1	3.61
CC(=O)N1N=C(c2ccco2)OC1C(=O)N(CC(C)C)CC(C)C (centres undefined)	-1.31
CC(=O)N1CCN([C@@H]2CC[C@@H](N(C)C(=O)C3CCCCC3)[C@H]2O)CC1	-10.6
O=C(O)c1ccccc1-n1cc(CN2CCOC(c3cc[nH]n3)C2)cn1 (centres undefined)	3.33
CC(C)N1CCC(N2CCN(C3CCC3)CC2CCO)CC1 (centres undefined)	-12.5
COc1cccc(C(=O)N2CCc3c(nc(N)[nH]c3=O)C2)c1C	1.96
N#Cc1cccc(S(=O)(=O)NC(=O)COCC(F)(F)F)c1	-0.828
c1cc(C2CN(C3CCCC3)C2)n[nH]1	4
Cc1nc(C)n(C2CCCN(C(=O)c3ccnc(N(C)C)c3)C2)n1 (centres undefined)	-8.36
N#Cc1ccsc1NC(=O)CN1CCOC(Cn2cccn2)C1 (centres undefined)	-5.66
COc1ccccc1C(O)CNC(=O)NCc1csc(C)n1 (centres undefined)	-5.34
